{"source": "ChEMBL document CHEMBL4028914", "about": "“Structure-Based Design of 6-Chloro-4-aminoquinazoline-2-carboxamide Derivatives as Potent and Selective p21-Activated Kinase 4 (PAK4) Inhibitors” (J Med Chem, 2018)", "key": {"[1]": {"experiment": "Stability in human liver microsomes assessed as compound remaining at 1 uM in absence of NADPH regenerating system measured after 1 hr by LC-MS/MS method", "format": "ADME, microsome", "details": "read-out: Stability", "how_it_was_run": "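Liver microsomal incubation ran for 60 min without the NADPH regenerating system, which was replaced by buffer. Read-out was percent compound remaining.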"}, "[2]": {"experiment": "AUC (0 to infinity) in Sprague-Dawley rat at 2 mg/kg, iv by LC-MS/MS method", "format": "ADME, organism-based", "parameters": "dose 2 mg/kg, route intravenous, time infinity", "details": "in vivo", "how_it_was_run": "(§1)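 Single intravenous dose of 2 mg/kg given to Sprague-Dawley rats. Values are the mean ± SD of three independent determinations.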"}, "[3]": {"experiment": "Half life in Sprague-Dawley rat at 2 mg/kg, iv by LC-MS/MS method", "format": "ADME, organism-based", "details": "in vivo", "how_it_was_run": "as §1"}, "[4]": {"experiment": "Aqueous solubility of the compound at pH 7.4 by UV-metric method", "format": "physicochemical"}, "CYP2C19": {"biological_target": "CYP2C19 (Homo sapiens, UniProt P33261)", "sequence (P33261 whole entry, canonical isoform)": "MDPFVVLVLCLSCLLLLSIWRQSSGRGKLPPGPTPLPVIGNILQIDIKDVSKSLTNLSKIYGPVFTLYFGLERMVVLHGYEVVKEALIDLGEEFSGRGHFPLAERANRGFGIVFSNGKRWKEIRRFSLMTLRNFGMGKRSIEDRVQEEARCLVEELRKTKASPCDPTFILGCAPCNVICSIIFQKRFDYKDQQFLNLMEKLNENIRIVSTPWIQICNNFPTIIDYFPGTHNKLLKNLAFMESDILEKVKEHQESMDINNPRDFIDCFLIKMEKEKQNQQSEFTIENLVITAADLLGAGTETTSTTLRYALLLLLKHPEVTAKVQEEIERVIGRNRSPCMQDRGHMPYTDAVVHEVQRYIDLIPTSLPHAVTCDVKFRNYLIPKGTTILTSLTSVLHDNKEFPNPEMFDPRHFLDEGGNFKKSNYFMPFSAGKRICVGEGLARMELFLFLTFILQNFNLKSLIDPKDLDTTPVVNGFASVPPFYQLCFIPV", "experiment": "Inhibition of CYP2C19 in human liver microsomes at 10 uM using S-mephenytoin as substrate preincubated for 10 mins followed by NADPH addition measured after 10 mins by LC-MS/MS method", "format": "ADME", "details": "probe S-mephenytoin", "how_it_was_run": "(§2)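 Each CYP isoform was tested at 10 μM compound. Positive controls: α-naphthoflavone (CYP1A2), sulfaphenazole (CYP2C9), ticlopidine (CYP2C19), quinidine (CYP2D6), ketoconazole (CYP3A4).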"}, "[5]": {"experiment": "Clearance in Sprague-Dawley rat at 2 mg/kg, iv by LC-MS/MS method", "format": "ADME, organism-based", "details": "in vivo", "how_it_was_run": "as §1"}, "CYP2C9": {"biological_target": "CYP2C9 (Homo sapiens, UniProt P11712)", "sequence (P11712 whole entry)": "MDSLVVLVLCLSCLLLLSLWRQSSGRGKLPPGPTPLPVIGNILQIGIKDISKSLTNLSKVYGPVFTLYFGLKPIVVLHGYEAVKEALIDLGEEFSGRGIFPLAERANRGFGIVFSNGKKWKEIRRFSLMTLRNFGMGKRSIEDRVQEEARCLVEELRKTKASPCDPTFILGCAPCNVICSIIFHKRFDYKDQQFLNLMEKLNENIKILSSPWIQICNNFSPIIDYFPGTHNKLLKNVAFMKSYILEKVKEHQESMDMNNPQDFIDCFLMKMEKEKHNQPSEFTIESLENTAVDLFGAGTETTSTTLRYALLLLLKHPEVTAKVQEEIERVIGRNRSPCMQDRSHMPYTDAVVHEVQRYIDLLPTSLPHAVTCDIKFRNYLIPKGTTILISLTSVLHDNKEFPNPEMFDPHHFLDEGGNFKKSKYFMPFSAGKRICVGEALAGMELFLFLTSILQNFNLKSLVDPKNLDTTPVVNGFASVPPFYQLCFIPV", "experiment": "Inhibition of CYP2C9 in human liver microsomes at 10 uM using diclofenac as substrate preincubated for 10 mins followed by NADPH addition measured after 10 mins by LC-MS/MS method", "format": "ADME", "details": "probe diclofenac", "how_it_was_run": "as §2"}, "hERG (KCNH2)": {"biological_target": "hERG (KCNH2) (Homo sapiens, UniProt Q12809)", "sequence (Q12809 whole entry)": "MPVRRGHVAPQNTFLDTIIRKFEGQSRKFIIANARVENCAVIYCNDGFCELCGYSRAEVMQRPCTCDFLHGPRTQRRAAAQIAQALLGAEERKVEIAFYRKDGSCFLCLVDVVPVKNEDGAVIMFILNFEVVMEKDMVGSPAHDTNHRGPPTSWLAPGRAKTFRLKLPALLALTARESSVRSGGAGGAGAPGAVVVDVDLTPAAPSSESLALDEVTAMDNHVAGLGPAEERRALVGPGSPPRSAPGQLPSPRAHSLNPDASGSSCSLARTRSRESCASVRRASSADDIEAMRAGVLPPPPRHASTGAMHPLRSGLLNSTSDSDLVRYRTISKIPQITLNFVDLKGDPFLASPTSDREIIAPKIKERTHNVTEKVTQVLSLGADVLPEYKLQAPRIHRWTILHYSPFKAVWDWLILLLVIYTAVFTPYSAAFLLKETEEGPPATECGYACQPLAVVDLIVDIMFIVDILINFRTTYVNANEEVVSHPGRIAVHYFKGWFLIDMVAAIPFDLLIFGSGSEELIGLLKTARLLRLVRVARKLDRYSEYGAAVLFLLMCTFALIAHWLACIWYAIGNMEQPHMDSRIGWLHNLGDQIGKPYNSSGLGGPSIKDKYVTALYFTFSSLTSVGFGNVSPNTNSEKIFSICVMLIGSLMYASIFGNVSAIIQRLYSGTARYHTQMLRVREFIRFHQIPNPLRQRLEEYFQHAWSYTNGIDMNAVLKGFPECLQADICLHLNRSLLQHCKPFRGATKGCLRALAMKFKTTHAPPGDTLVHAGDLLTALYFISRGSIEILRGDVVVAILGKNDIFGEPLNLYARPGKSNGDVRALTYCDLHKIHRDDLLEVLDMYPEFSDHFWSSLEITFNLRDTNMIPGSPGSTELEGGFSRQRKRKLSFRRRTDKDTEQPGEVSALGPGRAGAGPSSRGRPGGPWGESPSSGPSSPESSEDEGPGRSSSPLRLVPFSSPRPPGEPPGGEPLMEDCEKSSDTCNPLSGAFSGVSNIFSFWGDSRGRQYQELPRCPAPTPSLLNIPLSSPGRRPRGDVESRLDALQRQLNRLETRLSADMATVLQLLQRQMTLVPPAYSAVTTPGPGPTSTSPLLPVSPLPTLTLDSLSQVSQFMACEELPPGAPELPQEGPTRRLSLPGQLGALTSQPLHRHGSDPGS", "experiment": "Inhibition of human ERG at 40 uM by Qpatch assay relative to control", "how_it_was_run": "(§3)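 hERG current was recorded by automated patch clamp (Qpatch 16×) in CHO cells expressing hERG.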"}, "[6]": {"experiment": "Initial concentration in Sprague-Dawley rat at 2 mg/kg, iv by LC-MS/MS method", "format": "ADME, organism-based", "details": "in vivo", "how_it_was_run": "as §1"}, "[7]": {"experiment": "Intrinsic clearance in human liver microsomes at 1 uM measured after 1 hr by LC-MS/MS method", "format": "ADME, microsome", "details": "read-out: CLH"}, "[8]": {"experiment": "Partition coefficient, log P of the compound by UV-metric method", "format": "physicochemical", "details": "octanol/water"}, "[9]": {"experiment": "Intrinsic clearance in rat liver microsomes at 1 uM measured after 1 hr by LC-MS/MS method", "format": "ADME, microsome", "details": "read-out: CLH"}, "[10]": {"experiment": "Stability in Sprague-Dawley rat blood plasma assessed as compound remaining at 2 uM measured after 120 mins by LC-MS/MS method", "format": "ADME, cell-free", "details": "read-out: Stability"}, "[11]": {"experiment": "Aqueous solubility of the compound at pH 2.0 by UV-metric method", "format": "physicochemical"}, "[12]": {"experiment": "Intrinsic clearance in human liver at 1 uM measured after 1 hr by LC-MS/MS method", "format": "ADME, tissue-based", "details": "read-out: CLH"}, "CYP2D6": {"biological_target": "CYP2D6 (Homo sapiens, UniProt P10635)", "sequence (P10635 whole entry)": "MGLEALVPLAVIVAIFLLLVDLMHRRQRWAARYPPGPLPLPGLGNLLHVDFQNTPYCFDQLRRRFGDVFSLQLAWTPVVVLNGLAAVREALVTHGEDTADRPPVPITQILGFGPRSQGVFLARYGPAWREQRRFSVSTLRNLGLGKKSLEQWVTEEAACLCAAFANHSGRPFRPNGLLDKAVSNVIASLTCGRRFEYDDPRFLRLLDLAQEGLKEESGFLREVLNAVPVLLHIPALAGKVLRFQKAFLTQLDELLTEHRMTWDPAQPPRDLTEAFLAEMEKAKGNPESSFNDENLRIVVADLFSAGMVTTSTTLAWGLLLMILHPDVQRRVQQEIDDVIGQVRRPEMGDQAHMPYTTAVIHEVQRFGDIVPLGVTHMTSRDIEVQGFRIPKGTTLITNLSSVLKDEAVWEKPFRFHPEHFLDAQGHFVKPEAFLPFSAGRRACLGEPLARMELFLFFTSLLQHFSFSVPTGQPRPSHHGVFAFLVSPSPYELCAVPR", "experiment": "Inhibition of CYP2D6 in human liver microsomes at 10 uM using dextromethorphan as substrate preincubated for 10 mins followed by NADPH addition measured after 10 mins by LC-MS/MS method", "format": "ADME", "details": "probe dextromethorphan", "how_it_was_run": "as §2"}, "[13]": {"experiment": "Solubility of the compound in DMSO by UV-metric method", "format": "physicochemical"}, "[14]": {"biological_target": "Voltage-gated inwardly rectifying potassium channel KCNH2 (Homo sapiens, UniProt Q12809)", "sequence (Q12809 whole entry)": "as the sequence (Q12809 whole entry) above", "experiment": "Inhibition of human ERG by Qpatch assay", "how_it_was_run": "as §3"}, "[15]": {"experiment": "Half life in rat liver microsomes at 1 uM preincubated for 10 mins followed by NADPH addition measured after 1 hr by LC-MS/MS method", "format": "ADME, microsome"}, "[16]": {"experiment": "Volume of distribution at steady state in Sprague-Dawley rat at 2 mg/kg, iv by LC-MS/MS method", "format": "ADME, organism-based", "details": "in vivo, read-out: Vdss", "how_it_was_run": "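Sprague-Dawley rats receive a single intravenous dose of 2 mg/kg. Pharmacokinetic parameters derived are C0, clearance, Vss, T1/2, AUC(0−t) and AUC(0−∞). Values are averages of three independent determinations, reported as mean ± SD.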"}, "[17]": {"experiment": "Stability in rat liver microsomes assessed as compound remaining at 1 uM preincubated for 10 mins followed by NADPH addition measured after 1 hr by LC-MS/MS method", "format": "ADME, microsome", "details": "read-out: Stability"}, "[18]": {"experiment": "Cmax in Sprague-Dawley rat at 2 mg/kg, iv by LC-MS/MS method", "format": "ADME, organism-based", "parameters": "dose 2 mg/kg, route intravenous", "details": "in vivo", "how_it_was_run": "as §1"}, "CYP1A2": {"biological_target": "T1, CYP1A2 (Homo sapiens, UniProt P05177)", "T1 sequence (P05177 whole entry)": "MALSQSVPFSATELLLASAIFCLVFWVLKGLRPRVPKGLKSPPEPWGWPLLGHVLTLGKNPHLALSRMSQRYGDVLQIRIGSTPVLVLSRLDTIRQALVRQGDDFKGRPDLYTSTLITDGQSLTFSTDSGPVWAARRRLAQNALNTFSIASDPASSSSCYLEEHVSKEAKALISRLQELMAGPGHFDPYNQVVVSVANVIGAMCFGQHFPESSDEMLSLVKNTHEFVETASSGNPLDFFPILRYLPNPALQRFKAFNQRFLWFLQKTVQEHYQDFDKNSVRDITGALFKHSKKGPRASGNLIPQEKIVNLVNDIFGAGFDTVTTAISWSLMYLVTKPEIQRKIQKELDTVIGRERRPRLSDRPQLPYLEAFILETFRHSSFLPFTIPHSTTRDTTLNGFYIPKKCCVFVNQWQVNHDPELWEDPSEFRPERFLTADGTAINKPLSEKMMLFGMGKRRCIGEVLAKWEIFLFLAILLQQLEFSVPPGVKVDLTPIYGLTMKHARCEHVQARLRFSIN", "experiment": "Inhibition of CYP1A2 in human liver microsomes at 10 uM using phenacetin as the substrate preincubated for 10 mins followed by NADPH addition measured after 10 mins by LC-MS/MS method", "format": "ADME", "details": "probe phenacetin", "how_it_was_run": "as §2"}, "[19]": {"experiment": "AUC (0 to t) in Sprague-Dawley rat at 2 mg/kg, iv by LC-MS/MS method", "format": "ADME, organism-based", "details": "in vivo", "how_it_was_run": "as §1"}, "[20]": {"experiment": "Stability in rat liver microsomes assessed as compound remaining at 1 uM in absence of NADPH regenerating system measured after 1 hr by LC-MS/MS method", "format": "ADME, microsome", "details": "read-out: Stability", "how_it_was_run": "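Control incubation with rat liver microsomes: buffer replaces the NADPH regenerating system for the whole 60 min incubation. Read-out is percent of parent compound remaining.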"}, "[21]": {"experiment": "Stability in human liver microsomes assessed as compound remaining at 1 uM preincubated for 10 mins followed by NADPH addition measured after 1 hr by LC-MS/MS method", "format": "ADME, microsome", "details": "read-out: Stability"}, "CYP3A4": {"biological_target": "CYP3A4 (Homo sapiens, UniProt P08684)", "sequence (P08684 whole entry)": "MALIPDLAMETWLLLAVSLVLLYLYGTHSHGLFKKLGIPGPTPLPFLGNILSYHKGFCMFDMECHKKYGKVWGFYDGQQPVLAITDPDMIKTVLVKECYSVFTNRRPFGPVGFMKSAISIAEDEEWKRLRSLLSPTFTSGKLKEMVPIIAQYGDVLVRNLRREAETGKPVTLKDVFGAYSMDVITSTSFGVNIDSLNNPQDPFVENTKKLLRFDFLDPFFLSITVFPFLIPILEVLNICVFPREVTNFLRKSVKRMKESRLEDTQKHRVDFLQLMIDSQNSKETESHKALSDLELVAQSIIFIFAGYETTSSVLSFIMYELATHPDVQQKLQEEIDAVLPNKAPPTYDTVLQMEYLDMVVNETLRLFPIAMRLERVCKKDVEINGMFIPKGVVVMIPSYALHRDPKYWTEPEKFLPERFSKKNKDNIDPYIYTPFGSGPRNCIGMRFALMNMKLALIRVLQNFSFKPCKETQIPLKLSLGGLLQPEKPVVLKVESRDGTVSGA", "experiment": "Inhibition of CYP3A4 in human liver microsomes at 10 uM using midozolam as substrate preincubated for 10 mins followed by NADPH addition measured after 10 mins by LC-MS/MS method", "format": "ADME", "details": "probe midozolam", "how_it_was_run": "as §2"}, "[22]": {"experiment": "Stability in Sprague-Dawley rat blood plasma assessed as compound remaining at 2 uM measured after 60 mins by LC-MS/MS method", "format": "ADME, cell-free", "details": "read-out: Stability"}, "[23]": {"experiment": "Dissociation constant, pKa of compound", "format": "physicochemical"}, "[24]": {"experiment": "Distribution coefficient, logD of the compound at pH 7.4 by UV-metric method", "format": "physicochemical", "details": "octanol/water"}, "[25]": {"experiment": "Half life in human liver microsomes at 1 uM preincubated for 10 mins followed by NADPH addition measured after 1 hr by LC-MS/MS method", "format": "ADME, microsome"}, "[26]": {"experiment": "Intrinsic clearance in rat liver at 1 uM measured after 1 hr by LC-MS/MS method", "format": "ADME, tissue-based", "details": "read-out: CLH"}}, "data": [{"smiles": "C[C@@H]1CN(C(=O)c2nc(Nc3cc(C4CC4)[nH]n3)c3cc(Cl)ccc3n2)CCN1.Cl", "values": [{"measurement": "remaining at 1 h, 1 µM", "setting": "[1]", "value": 103, "unit": "%"}, {"measurement": "AUC(0-inf)", "setting": "[2]", "value": 472, "unit": "ng·h/mL"}, {"measurement": "half-life", "setting": "[3]", "value": 87.6, "unit": "min"}, {"measurement": "solubility", "setting": "[4]", "value": "> 10000", "unit": "µg/mL"}, {"measurement": "inhibition at 10 min, 10 µM", "setting": "CYP2C19", "value": 12.2, "unit": "%"}, {"measurement": "clearance", "setting": "[5]", "value": 70.7, "unit": "mL/min/kg"}, {"measurement": "inhibition at 10 min, 10 µM", "setting": "CYP2C9", "value": 15.1, "unit": "%"}, {"measurement": "inhibition at 40 µM", "setting": "hERG (KCNH2)", "value": 42, "unit": "%"}, {"measurement": "C0", "setting": "[6]", "value": 736, "unit": "ng/mL"}, {"measurement": "microsomal CLint at 1 µM", "setting": "[7]", "value": 28.7, "unit": "µL/min/mg"}, {"measurement": "logP", "setting": "[8]", "value": 2.54}, {"measurement": "microsomal CLint at 1 µM", "setting": "[9]", "value": 33.2, "unit": "µL/min/mg"}, {"measurement": "remaining at 2 h, 2 µM", "setting": "[10]", "value": 115, "unit": "%"}, {"measurement": "solubility", "setting": "[11]", "value": "> 10000", "unit": "µg/mL"}, {"measurement": "CLint scaled at 1 µM", "setting": "[12]", "value": 25.8, "unit": "mL/min/kg"}, {"measurement": "inhibition at 10 min, 10 µM", "setting": "CYP2D6", "value": 1.8, "unit": "%"}, {"measurement": "solubility", "setting": "[13]", "value": "> 30", "unit": "mM"}, {"measurement": "IC50", "setting": "[14]", "value": "> 40", "unit": "µM"}, {"measurement": "half-life at 1 µM", "setting": "[15]", "value": 41.8, "unit": "min"}, {"measurement": "Vd", "setting": "[16]", "value": 6.43, "unit": "L/kg"}, {"measurement": "remaining at 1 h, 1 µM", "setting": "[17]", "value": 36.9, "unit": "%"}, {"measurement": "Cmax", "setting": "[18]", "value": 736, "unit": "ng/mL"}, {"measurement": "inhibition at 10 min, 10 µM", "setting": "CYP1A2", "value": 17.2, "unit": "%"}, {"measurement": "AUC(0-t)", "setting": "[19]", "value": 465, "unit": "ng·h/mL"}, {"measurement": "remaining at 1 h, 1 µM", "setting": "[20]", "value": 97, "unit": "%"}, {"measurement": "remaining at 1 h, 1 µM", "setting": "[21]", "value": 41.9, "unit": "%"}, {"measurement": "inhibition at 10 min, 10 µM", "setting": "CYP3A4", "value": 2.3, "unit": "%"}, {"measurement": "remaining at 1 h, 2 µM", "setting": "[22]", "value": 110, "unit": "%"}, {"measurement": "pKa", "setting": "[23]", "value": 7.93}, {"measurement": "logD", "setting": "[24]", "value": 1.9}, {"measurement": "half-life at 1 µM", "setting": "[25]", "value": 48.4, "unit": "min"}, {"measurement": "CLint scaled at 1 µM", "setting": "[26]", "value": 59.7, "unit": "mL/min/kg"}]}]}
